The results in this text go back to ChEMBL document CHEMBL1132356, “Structural modification of Fas C-terminal tripeptide and its effects on the inhibitory activity of Fas/FAP-1 binding” (J Med Chem, 1999).

Starred links: 1 amine or outer side, 2 acyl side, 3 side chain; linkers in the order of their positions; H or OH if unused. Non-standard residues stand in square brackets, D forms with d. Residues, ends and D or L forms follow the SMILES beside them. *: point of attachment. Sta = CC(C)C[C@H](N)[C@@H](O)CC(=O)O; tBuAla = CC(C)(C)C[C@H](N)C(=O)O; NMeL = CN[C@@H](CC(C)C)C(=O)O; Chg = N[C@H](C(=O)O)C1CCCCC1; Phg = N[C@H](C(=O)O)c1ccccc1; Tle = CC(C)(C)[C@H](N)C(=O)O; NMeS = CN[C@@H](CO)C(=O)O; hSer = N[C@@H](CCO)C(=O)O; Nva = CCC[C@H](N)C(=O)O; Abu = CC[C@H](N)C(=O)O; Aib = CC(C)(N)C(=O)O; CO = O=C([*:1])[*:2]; Bz = O=C(c1ccccc1)*; NHPh = c1ccc(N*)cc1; Bn = c1ccc(C*)cc1

Tested on in the first assay: not listed separately
Put plainly: Compound (30 mM) was tested in vitro for inhibitory potency against Fas-associated phosphatase-1 binding from HFAP-10cDNA subcloned into the bluescript vector pSK-II(Stratagene). Particulars: in the assay text read “30 µM” for “30 mM”. The procedure, abridged: (§1)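 ³⁵S-labeled protein incubated 16 h at 4 °C with peptide and GST-Fas immobilized on beads, in pH 8.0 Tris/NaCl buffer with DTT, EDTA, 1.1% NP-40 and protease inhibitors. After four washes, bead-bound radioactivity was counted by scintillation. Specific binding is Fas binding minus FasΔ15 binding. % inhibition = 100 − (specific binding with peptide / without peptide × 100).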
For the compound `CC(=O)N[C@@H](CO)C(=O)N[C@H](C(=O)N[C@H](C(=O)O)C(C)C)C(C)(C)C` (Ac-Ser-[Tle]-Val-OH), the inhibition stood at 54.6%.

With `CC(=O)N[C@@H](CO)C(=O)NCCC(=O)N[C@H](C(=O)O)C(C)C`, the inhibition is 13.6%.

In the case of `CC(=O)N[C@@H](CO)C(=O)N[C@@H](CC(C)C)[C@@H](O)C(=O)N[C@H](C(=O)O)C(C)C`, the inhibition was determined as 4.9%. Turning to `CC(=O)N[C@@H](CO)C(=O)N[C@@H](Cc1ccc(Oc2ccc(OC(C)=O)cc2)cc1)C(=O)N[C@H](C(=O)O)C(C)C`, the inhibition was found to be 46.7%. With `CC(=O)N[C@@H](CO)C(=O)N[C@H](C(=O)N[C@H](C(=O)O)C(C)C)C1CCCCC1` (Ac-Ser-[Chg]-Val-OH), the inhibition came out at 34.7%. In the case of `CC[C@H](NC(=O)[C@H](CO)NC(C)=O)C(=O)N[C@H](C(=O)O)C(C)C` (Ac-Ser-[Abu]-Val-OH), the inhibition turned out to be 21.1%. On the same count and under the same terms, to `CC(=O)N[C@@H](CO)C(=O)N[C@@H](CC(C)C)C(=O)N[C@H](C(=O)O)C(C)C` belongs 31.1%; to `CCC[C@H](NC(=O)[C@H](CO)NC(C)=O)C(=O)N[C@H](C(=O)O)C(C)C` (Ac-Ser-[Nva]-Val-OH), 6%.

For `CC(=O)N[C@@H](CO)C(=O)N[C@H](C(=O)N[C@H](C(=O)O)C(C)C)c1ccccc1` (Ac-Ser-[Phg]-Val-OH), the inhibition turned out to be 18.5%.

Tested on in the next assay: not listed separately
Put plainly: Compound (50 mM) was tested in vitro for inhibitory potency against Fas-associated phosphatase-1 binding from HFAP-10cDNA subcloned into the bluescript vector pSK-II(Stratagene).
Conditions: not given
The procedure, abridged:
as §1
Consider `CC(=O)N[C@@H](CC(C)C)[C@@H](O)CC(=O)N[C@@H](CC(C)C)C(=O)N[C@H](C(=O)O)C(C)C` (Ac-[Sta]-Leu-Val-OH), for which the inhibition was 9.9%. Consider `CC(=O)N1C[C@@H](O)C[C@H]1C(=O)N[C@@H](CC(C)C)C(=O)N[C@H](C(=O)O)C(C)C`, for which the inhibition stood at 9.6%. For `CC(=O)N[C@@H](CO)C(=O)N[C@@H](CC(C)C)C(=O)N[C@@H](CC(C)(C)C)C(=O)O` (Ac-Ser-Leu-[tBuAla]-OH), the inhibition worked out at 10.1%. In the case of `CC(=O)N[C@@H](CO)C(=O)N[C@@H](CC(C)C)C(=O)N[C@H](C(=O)O)C1CCCCC1` (Ac-Ser-Leu-[Chg]-OH), the inhibition stood at 7.7%. Still for that read-out and setting: to `CC(=O)N[C@@H](CCO)C(=O)N[C@@H](CC(C)C)C(=O)N[C@H](C(=O)O)C(C)C` (Ac-[hSer]-Leu-Val-OH) belongs 13.3%; to `CCC[C@H](NC(=O)[C@H](CC(C)C)NC(=O)[C@H](CO)NC(C)=O)C(=O)O` (Ac-Ser-Leu-[Nva]-OH), 16.6%; to `CC(=O)N1C[C@H](O)C[C@H]1C(=O)N[C@@H](CC(C)C)C(=O)N[C@H](C(=O)O)C(C)C`, 2.4%. `CC(=O)N[C@@H](CO)C(=O)N[C@@H](CC(C)C)C(=O)N[C@H](C(=O)O)C(C)(C)C` (Ac-Ser-Leu-[Tle]-OH): the inhibition came out at 7.2%. On the same count and under the same terms, to `CC[C@H](NC(=O)[C@H](CC(C)C)NC(=O)[C@H](CO)NC(C)=O)C(=O)O` (Ac-Ser-Leu-[Abu]-OH) belongs 18.7%; to `CC(=O)N[C@@H](CO)C(=O)N[C@@H](CC(C)C)C(=O)N[C@H](C(=O)O)C(C)C`, 44.3%.

Tested on in a further assay: not listed separately
Put plainly: Compound (100 mM) was tested in vitro for inhibitory potency against Fas-associated phosphatase-1 binding from HFAP-10cDNA subcloned into the bluescript vector pSK-II(Stratagene).
Conditions: not given
The procedure, abridged:
as §1
Take `CC(=O)N[C@@H](COC(C)=O)C(=O)N[C@@H](CC(C)C)C(=O)N[C@H](C(=O)O)C(C)C` (Ac-Ser(Ac)-Leu-Val-OH): the inhibition came out at 47.9%.

`CC(=O)N[C@@H](COC(=O)c1ccccc1)C(=O)N[C@@H](CC(C)C)C(=O)N[C@H](C(=O)O)C(C)C` (Ac-Ser(Bz)-Leu-Val-OH): the inhibition was determined as 36.2%. In the case of `CC(=O)N[C@@H](COCc1ccccc1)C(=O)N[C@@H](CC(C)C)C(=O)N[C@H](C(=O)O)C(C)C` (Ac-Ser(Bn)-Leu-Val-OH), the inhibition came to 10.4%.

With `CC(=O)N[C@@H](CO)C(=O)N[C@@H](CC(C)C)C(=O)N[C@H](C(=O)O)C(C)C`, the inhibition was 87.6%.

Tested on in a further assay: not listed separately
Put plainly: Compound (10 mM) was tested in vitro for inhibitory potency against Fas-associated phosphatase-1 binding from HFAP-10cDNA subcloned into the bluescript vector pSK-II(Stratagene). Particulars: in the assay text read “10 uM” for “10 mM”. A digest of the protocol:
as §1
For `CC(C)C[C@H](NC(=O)[C@H](CO)NC(=O)c1ccccc1)C(=O)N[C@H](C(=O)O)C(C)C` (Bz-Ser-Leu-Val-OH), the inhibition stood at 28%. On the same count and under the same terms, to `CC(C)C[C@H](NC(=O)[C@H](CO)NC(=O)C1CCCCC1)C(=O)N[C@H](C(=O)O)C(C)C` belongs 16%. Consider `CC(C)C[C@H](NC(=O)[C@H](CO)NC(=O)NC1CCCCC1)C(=O)N[C@H](C(=O)O)C(C)C`, for which the inhibition is 29.1%. On to `CC(C)C[C@H](NC(=O)[C@H](CO)NC(=O)Nc1ccccc1)C(=O)N[C@H](C(=O)O)C(C)C` ({NHPh-CO}-Ser-Leu-Val-OH), for which the inhibition stood at 51.5%. For `CC[C@@H](C)[C@H](NC(=O)[C@H](CCC(=O)O)NC(C)=O)C(=O)N[C@@H](CCC(N)=O)C(=O)N[C@@H](CO)C(=O)N[C@@H](CC(C)C)C(=O)N[C@H](C(=O)O)C(C)C`, the inhibition turned out to be 29.6%. For `CC(C)C[C@H](NC(=O)[C@H](CO)NC(=O)Nc1ccccc1C(=O)[C@@H](N)CCC(=O)O)C(=O)N[C@H](C(=O)O)C(C)C`, the inhibition amounted to 47.8%. Same read-out and setting: the same measure for `CC(C)C[C@H](NC(=O)[C@H](CO)NC(=O)Nc1ccc(C(=O)[C@@H](N)CCC(=O)O)cc1)C(=O)N[C@H](C(=O)O)C(C)C`: 66.6%.

For `CC(C)C[C@H](NC(=O)[C@H](CO)NC(=O)Nc1cccc(C(=O)[C@@H](N)CCC(=O)O)c1)C(=O)N[C@H](C(=O)O)C(C)C`, the inhibition was 76.8%.

The target of a further assay is Tyrosine-protein phosphatase non-receptor type 13 (Homo sapiens) (UniProt Q12923). Put plainly: In vitro inhibition of Fas-associated phosphatase-1 binding from HFAP-10cDNA subcloned into bluescript vector. Set-up: concentration or dose not given beside the values. Particulars: concentration not given here. A digest of the protocol: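 35S-labeled FAP-1 incubated 16 h at 4 °C with peptide and GST-Fas fusion protein on glutathione beads in 150 mM NaCl, 50 mM Tris pH 8.0, 5 mM DTT, 2 mM EDTA, 1.1% NP-40, protease inhibitors. After four washes, bead-bound radioactivity counted by scintillation. Specific binding is Fas minus Fas∆15 binding. % inhibition = 100 − (specific binding with peptide / without peptide × 100).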
Sequence of Tyrosine-protein phosphatase non-receptor type 13 (Homo sapiens) (Q12923 whole entry, the tested form may be a part): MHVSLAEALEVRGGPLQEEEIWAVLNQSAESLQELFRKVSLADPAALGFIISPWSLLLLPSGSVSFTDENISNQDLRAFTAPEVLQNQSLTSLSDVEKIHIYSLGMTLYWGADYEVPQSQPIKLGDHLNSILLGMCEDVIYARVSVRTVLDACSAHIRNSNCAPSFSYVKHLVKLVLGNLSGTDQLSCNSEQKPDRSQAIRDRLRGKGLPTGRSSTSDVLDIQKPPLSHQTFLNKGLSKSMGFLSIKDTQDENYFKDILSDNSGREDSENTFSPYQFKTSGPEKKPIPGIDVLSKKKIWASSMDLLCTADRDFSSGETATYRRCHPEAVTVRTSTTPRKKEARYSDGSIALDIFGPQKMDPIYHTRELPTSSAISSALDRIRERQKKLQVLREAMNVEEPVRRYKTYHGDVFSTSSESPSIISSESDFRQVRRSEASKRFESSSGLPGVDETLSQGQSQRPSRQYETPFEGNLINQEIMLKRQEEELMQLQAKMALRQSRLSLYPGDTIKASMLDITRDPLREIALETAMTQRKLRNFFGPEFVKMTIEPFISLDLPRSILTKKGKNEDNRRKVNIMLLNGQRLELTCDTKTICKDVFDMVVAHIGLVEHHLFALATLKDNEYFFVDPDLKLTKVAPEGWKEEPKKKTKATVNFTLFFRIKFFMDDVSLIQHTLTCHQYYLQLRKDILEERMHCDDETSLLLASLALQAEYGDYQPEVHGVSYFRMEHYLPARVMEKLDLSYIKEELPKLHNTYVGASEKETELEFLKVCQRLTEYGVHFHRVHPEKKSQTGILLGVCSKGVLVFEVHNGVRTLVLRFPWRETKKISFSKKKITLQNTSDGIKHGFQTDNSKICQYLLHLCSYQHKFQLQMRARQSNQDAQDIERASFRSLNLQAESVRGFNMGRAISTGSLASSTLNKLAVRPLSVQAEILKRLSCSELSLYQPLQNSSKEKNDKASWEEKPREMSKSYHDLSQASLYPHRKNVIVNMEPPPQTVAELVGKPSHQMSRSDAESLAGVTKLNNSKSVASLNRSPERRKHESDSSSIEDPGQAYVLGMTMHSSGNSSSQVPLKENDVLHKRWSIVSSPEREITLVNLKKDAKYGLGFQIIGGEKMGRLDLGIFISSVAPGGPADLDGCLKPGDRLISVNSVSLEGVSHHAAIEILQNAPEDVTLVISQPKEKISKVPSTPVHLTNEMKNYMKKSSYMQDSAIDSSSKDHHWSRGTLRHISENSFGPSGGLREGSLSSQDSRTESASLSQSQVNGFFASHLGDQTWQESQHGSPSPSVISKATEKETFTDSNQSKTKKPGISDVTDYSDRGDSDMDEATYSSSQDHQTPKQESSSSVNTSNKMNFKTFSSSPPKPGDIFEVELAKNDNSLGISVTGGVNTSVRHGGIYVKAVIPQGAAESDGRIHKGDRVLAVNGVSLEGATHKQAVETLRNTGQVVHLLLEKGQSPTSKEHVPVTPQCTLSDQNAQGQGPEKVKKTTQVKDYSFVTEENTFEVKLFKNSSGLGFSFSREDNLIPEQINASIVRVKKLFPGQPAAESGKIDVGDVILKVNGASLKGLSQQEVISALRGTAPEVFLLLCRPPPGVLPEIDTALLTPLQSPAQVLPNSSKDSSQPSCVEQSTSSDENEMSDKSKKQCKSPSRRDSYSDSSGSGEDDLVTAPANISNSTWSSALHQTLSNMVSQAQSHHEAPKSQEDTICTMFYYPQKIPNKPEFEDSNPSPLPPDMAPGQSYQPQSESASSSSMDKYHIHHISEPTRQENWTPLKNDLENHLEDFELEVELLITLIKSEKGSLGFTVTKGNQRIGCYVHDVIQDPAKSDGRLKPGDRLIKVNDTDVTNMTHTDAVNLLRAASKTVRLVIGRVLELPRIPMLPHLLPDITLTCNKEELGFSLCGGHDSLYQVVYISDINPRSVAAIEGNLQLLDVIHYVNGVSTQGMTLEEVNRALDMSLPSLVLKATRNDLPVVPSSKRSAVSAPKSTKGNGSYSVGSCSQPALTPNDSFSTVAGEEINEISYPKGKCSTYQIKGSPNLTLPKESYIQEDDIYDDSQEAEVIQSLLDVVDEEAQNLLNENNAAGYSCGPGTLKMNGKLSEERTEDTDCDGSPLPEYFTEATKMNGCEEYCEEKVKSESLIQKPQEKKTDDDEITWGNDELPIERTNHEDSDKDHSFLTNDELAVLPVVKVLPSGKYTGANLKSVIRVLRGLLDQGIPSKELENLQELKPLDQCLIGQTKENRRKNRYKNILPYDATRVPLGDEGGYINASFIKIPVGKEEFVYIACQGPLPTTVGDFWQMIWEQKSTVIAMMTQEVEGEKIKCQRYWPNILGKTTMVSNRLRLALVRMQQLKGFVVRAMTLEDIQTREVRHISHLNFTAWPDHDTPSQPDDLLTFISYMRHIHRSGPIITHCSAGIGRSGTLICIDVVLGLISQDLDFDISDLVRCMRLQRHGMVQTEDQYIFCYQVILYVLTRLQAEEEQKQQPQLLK
For the compound `CC(=O)N[C@@H](CO)C(=O)NC(C)(C)C(=O)N[C@H](C(=O)O)C(C)C` (Ac-Ser-[Aib]-Val-OH), the inhibition was -4%.

With `CC(=O)N[C@@H](CO)C(=O)N[C@@H](CC(C)C)C(=O)N[C@@H](C(=O)O)C(C)C`, the inhibition is -6.8%. Same read-out and setting: to `CC(=O)N(C)[C@@H](CO)C(=O)N[C@@H](CC(C)C)C(=O)N[C@H](C(=O)O)C(C)C` (Ac-[NMeS]-Leu-Val-OH) belongs 20.6%; to `CC(=O)N[C@@H](CO)C(=O)Nc1ccc(C(=O)N[C@H](C(=O)O)C(C)C)cc1`, 16.5%; to `CC(=O)N[C@H](CO)C(=O)N[C@@H](CC(C)C)C(=O)N[C@H](C(=O)O)C(C)C`, 59.2%. Still for that read-out and setting: to `CC(=O)N[C@@H](CO)C(=O)Nc1cccc(C(=O)N[C@H](C(=O)O)C(C)C)c1` belongs 9.5%.

For the compound `CC(=O)N[C@@H](CO)C(=O)N[C@@H](CC(C)C)C(=O)N[C@H](C(=O)Oc1nn[nH]n1)C(C)C`, the inhibition was 14.4%. The same measure, in the same setting: to `CC(=O)N[C@@H](CO)C(=O)N[C@@H](CC(C)C)C(=O)N[C@H](C(=O)O)C(C)C` belongs 101%.

For the compound `CC(=O)N[C@@H](CO)C(=O)N(C)[C@@H](CC(C)C)C(=O)N[C@H](C(=O)O)C(C)C` (Ac-Ser-[NMeL]-Val-OH), the inhibition came out at 33.4%. On to `CC(=O)N[C@@H](CO)C(=O)N[C@H](CC(C)C)C(=O)N[C@H](C(=O)O)C(C)C`, for which the inhibition came to 1.2%. `COC(=O)[C@@H](NC(=O)[C@H](CC(C)C)NC(=O)[C@H](CO)NC(C)=O)C(C)C` (Ac-Ser-Leu-Val-OMe): the inhibition was -0.5%.

The term inhibition denotes the change of the read-out against control, counted positive when it falls.
